Results on twelve compounds are retold here after ChEMBL document CHEMBL3259713, “Dissecting the structure of thiopeptides: assessment of thiazoline and tail moieties of baringolin and antibacterial activity optimization” (J Med Chem, 2014).

SMILES strings stand for the structures. Values after ≈ are worked out from the molar mass of the structure shown. Square brackets hold non-standard residues; d marks the D form. Peptide text beside a SMILES is read from it. * marks the point of attachment. Dha = C=C(N)C(=O)O; X1 = O=C(c1cscn1)*

Data set [1] has as its system Micrococcus luteus. Briefly: Antibacterial activity against Micrococcus luteus ATCC 9341 assessed as growth inhibition after 24 hrs by CLSI M7-A9 broth microdilution method. The class given is functional. To be noted: ATCC 9341, 24 h. In a few lines:
(§1)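 Isolates from frozen stocks subcultured at least twice on sheep blood agar and grown 24 h before testing. Inoculum made by direct suspension in saline to 0.5 McFarland turbidity. MIC determined by broth microdilution in Mueller-Hinton broth following CLSI M7-A9, incubated at 35 °C for 24 h.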
A general note: Broth dilution looks for growth in wells or tubes with falling amounts of substance.

Data set [2] can be described thus: Solubility of the compound in 0.1 M phosphate buffer after 48 hrs by spectrophotometer analysis. The format is physicochemical. In short, it runs like this: (§2)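 About 1 mg of solid was combined with a known volume of solvent so that the solution was saturated. It was vortexed 1 min, shaken 48 h and centrifuged at 10000 rpm for 3 min. Dissolved compound in the supernatant was measured by absorbance at 304 nm.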

For data set [3], the system named is Cutibacterium acnes. The data set is described as follows: Antibacterial activity against Propionibacterium acnes assessed as growth inhibition after 24 hrs by CLSI M11-A8 broth microdilution method. The class given is functional. In a few lines:
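This anaerobe was subcultured at least twice from frozen stock on supplemented Brucella agar and grown 48 h before testing. Inoculum was a direct saline suspension at 0.5 McFarland. MIC was by microdilution in Brucella broth with hemin (5 μg/mL), vitamin K1 and 5% lysed horse blood per CLSI M11-A8, 35 °C for 24 h under anaerobic conditions.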

In data set [4] the test system is Bacillus subtilis. Briefly: Antibacterial activity against Bacillus subtilis ATCC 6633 assessed as growth inhibition after 24 hrs by CLSI M7-A9 broth microdilution method. The class given is functional. The conditions noted are these: ATCC 6633, 24 h. In a few lines: as §1
Data set [5] deals with Staphylococcus aureus. Briefly: Antibacterial activity against Staphylococcus aureus assessed as growth inhibition after 24 hrs by CLSI M7-A9 broth microdilution method. The class given is functional. In a few lines:
as §1

The nature of data set [6]: Solubility of the compound in water after 48 hrs by spectrophotometer analysis. The class given is physicochemical. In short, it runs like this: as §2

What is called MIC is the smallest concentration in the dilution series that meets the test's criterion for growth inhibition. What is called solubility is the dissolved amount per volume that the medium holds. As for `Cc1oc2nc1C(=O)N[C@@H](CC(N)=O)c1nc(cs1)C(=O)N[C@@H](Cc1ccccc1)c1nc(cs1)C(=O)N[C@@H](Cc1ccc(O)cc1)C(=O)N1CCC[C@H]1c1nc(cs1)-c1nc(cs1)-c1nc(-c3nc(C(=O)O)cs3)ccc1-2`, the MIC is more than 8 µg/mL in data set [1], 2 µg/mL (≈ 1.76 µM) in data set [3], 8 µg/mL (≈ 7.02 µM) in data set [4] and 2 µg/mL (≈ 1.76 µM) in data set [5]. Moreover, the solubility at 48 h in data set [2] came to 23 µg/mL (≈ 20.2 µM).

Regarding `C=C(NC(=O)C(=C)NC(=O)[C@@H]1CCCN1C(=O)[C@H](C)NC(=O)C(=C)NC(=O)c1csc(-c2ccc3c(n2)-c2csc(n2)-c2csc(n2)[C@@H]2CCCN2C(=O)[C@H](Cc2ccc(O)cc2)NC(=O)[C@H]2CSC(=N2)[C@H](Cc2ccccc2)NC(=O)c2csc(n2)[C@H](CC(N)=O)NC(=O)c2nc-3oc2C)n1)C(N)=O`, the MIC in data set [1] amounted to 0.5 µg/mL (≈ 0.33 µM); in data set [3], 0.125 µg/mL (≈ 0.0825 µM); in data set [4], 0.25 µg/mL (≈ 0.165 µM); in data set [5] it was 0.25 µg/mL (≈ 0.165 µM).

For the compound `C=C(NC(=O)C(=C)NC(=O)[C@@H]1CCCN1C(=O)[C@H](C)NC(=O)C(=C)NC(=O)c1csc(-c2ccc3c(n2)-c2csc(n2)-c2csc(n2)[C@@H]2CCCN2C(=O)[C@H](Cc2ccc(O)cc2)NC(=O)c2csc(n2)[C@H](Cc2ccccc2)NC(=O)c2csc(n2)[C@H](CC(N)=O)NC(=O)c2nc-3oc2C)n1)C(N)=O`, the MIC came to 2 µg/mL (≈ 1.32 µM) in data set [1], 8 µg/mL (≈ 5.28 µM) in data set [3], 1 µg/mL (≈ 0.661 µM) in data set [4] and 0.5 µg/mL (≈ 0.33 µM) in data set [5].

As to `C=C(NC(=O)c1csc(-c2ccc3c(n2)-c2csc(n2)-c2csc(n2)[C@@H]2CCCN2C(=O)[C@H](Cc2ccc(O)cc2)NC(=O)C2CSC(=N2)[C@H](Cc2ccccc2)NC(=O)c2csc(n2)[C@H](CC(N)=O)NC(=O)c2nc-3oc2C)n1)C(=O)N[C@@H](C)C(=O)N1CCC[C@H]1C(N)=O` (stereo partly drawn), the minimum inhibitory concentration (MIC) in data set [1] was 0.5 µg/mL (≈ 0.363 µM); in data set [3], 0.125 µg/mL (≈ 0.0907 µM); in data set [4], 0.25 µg/mL (≈ 0.181 µM); in data set [5], 0.25 µg/mL (≈ 0.181 µM).

For `CCOC(=O)c1csc(-c2ccc3c(n2)-c2csc(n2)-c2csc(n2)[C@@H]2CCCN2C(=O)[C@H](Cc2ccc(O)cc2)NC(=O)c2csc(n2)[C@H](Cc2ccccc2)NC(=O)c2csc(n2)[C@H](CC(N)=O)NC(=O)c2nc-3oc2C)n1`, the MIC in data set [1] was 2 µg/mL (≈ 1.71 µM); in data set [3], 4 µg/mL (≈ 3.43 µM); in data set [4], more than 8 µg/mL; in data set [5], more than 8 µg/mL.

Turning to `C=C(NC(=O)c1csc(-c2ccc3c(n2)-c2csc(n2)-c2csc(n2)[C@@H]2CCCN2C(=O)[C@H](Cc2ccc(O)cc2)NC(=O)c2csc(n2)[C@H](Cc2ccccc2)NC(=O)c2csc(n2)[C@H](CC(N)=O)NC(=O)c2nc-3oc2C)n1)C(=O)N[C@@H](C)C(=O)N1CCC[C@H]1C(N)=O`, the MIC in data set [1] worked out at 2 µg/mL (≈ 1.45 µM); in data set [3], 4 µg/mL (≈ 2.91 µM); in data set [4] it was 8 µg/mL (≈ 5.82 µM); in data set [5], 0.5 µg/mL (≈ 0.363 µM).

Consider `C=C(NC(=O)[C@@H]1CCCN1C(=O)[C@H](C)NC(=O)C(=C)NC(=O)c1csc(-c2ccc3c(n2)-c2csc(n2)-c2csc(n2)[C@@H]2CCCN2C(=O)[C@H](Cc2ccc(O)cc2)NC(=O)C2CSC(=N2)[C@H](Cc2ccccc2)NC(=O)c2csc(n2)[C@H](CC(N)=O)NC(=O)c2nc-3oc2C)n1)C(N)=O` (stereo partly drawn), for which the MIC in data set [1] came to 1 µg/mL (≈ 0.691 µM); in data set [3] it was 0.5 µg/mL (≈ 0.346 µM); in data set [4], 0.5 µg/mL (≈ 0.346 µM); in data set [5], 0.5 µg/mL (≈ 0.346 µM).

As for `CCOC(=O)c1csc(-c2ccc3c(n2)-c2csc(n2)-c2csc(n2)[C@@H]2CCCN2C(=O)[C@H](Cc2ccc(O)cc2)NC(=O)C2CSC(=N2)[C@H](Cc2ccccc2)NC(=O)c2csc(n2)[C@H](CC(N)=O)NC(=O)c2nc-3oc2C)n1` (stereo partly drawn), the MIC in data set [1] is 4 µg/mL (≈ 3.42 µM); in data set [3], 4 µg/mL (≈ 3.42 µM); in data set [4], 8 µg/mL (≈ 6.84 µM); in data set [5], more than 8 µg/mL.

Regarding `C=C(NC(=O)[C@@H]1CCCN1C(=O)[C@H](C)NC(=O)C(=C)NC(=O)c1csc(-c2ccc3c(n2)-c2csc(n2)-c2csc(n2)[C@@H]2CCCN2C(=O)[C@H](Cc2ccc(O)cc2)NC(=O)c2csc(n2)[C@H](Cc2ccccc2)NC(=O)c2csc(n2)[C@H](CC(N)=O)NC(=O)c2nc-3oc2C)n1)C(N)=O`, the MIC in data set [1] was found to be 2 µg/mL (≈ 1.38 µM); in data set [3], 8 µg/mL (≈ 5.54 µM); in data set [4], 0.5 µg/mL (≈ 0.346 µM); in data set [5] it was 0.5 µg/mL (≈ 0.346 µM).

Consider `C=C(NC(=O)C(=C)NC(=O)[C@@H]1CCCN1C(=O)[C@H](C)NC(=O)C(=C)NC(=O)c1cscn1)C(N)=O` (X1-[Dha]AP[Dha][Dha]-NH2), for which the MIC in data set [1] was 2 µg/mL (≈ 3.97 µM); in data set [3], 8 µg/mL (≈ 15.9 µM); in data set [4], more than 8 µg/mL; in data set [5], more than 8 µg/mL. The solubility at 48 h is 6650 µg/mL (≈ 13200 µM) in data set [2] and 4660 µg/mL (≈ 9260 µM) in data set [6].

For `Cc1oc2nc1C(=O)N[C@@H](CC(N)=O)c1nc(cs1)C(=O)N[C@@H](Cc1ccccc1)c1nc(cs1)C(=O)N[C@@H](Cc1ccc(O)cc1)C(=O)N1CCC[C@H]1c1nc(cs1)-c1nc(cs1)-c1nc(-c3nc(C(N)=O)cs3)ccc1-2`, the MIC is more than 8 µg/mL in data set [1], 8 µg/mL (≈ 7.03 µM) in data set [3], 8 µg/mL (≈ 7.03 µM) in data set [4] and 1 µg/mL (≈ 0.878 µM) in data set [5]. In data set [2], this compound returned a solubility at 48 h of 7 µg/mL (≈ 6.15 µM).

For `Cc1oc2nc1C(=O)N[C@@H](CC(N)=O)c1nc(cs1)C(=O)N[C@@H](Cc1ccccc1)c1nc(cs1)C(=O)N[C@@H](Cc1ccc(O)cc1)C(=O)N1CCC[C@H]1c1nc(cs1)-c1nc(cs1)-c1nc(-c3nc(C(=O)N[C@H]4CC[C@H](C(=O)O)CC4)cs3)ccc1-2`, the MIC in data set [1] is 0.5 µg/mL (≈ 0.395 µM); in data set [3], 0.06 µg/mL (≈ 0.0474 µM); in data set [4], 0.03 µg/mL (≈ 0.0237 µM); in data set [5] it was 0.03 µg/mL (≈ 0.0237 µM). The compound also showed a solubility at 48 h in data set [2] of 18 µg/mL (≈ 14.2 µM).
